ChEMBL document CHEMBL1133451, “Optimization of substituted N-3-benzylimidazoquinazolinone sulfonamides as potent and selective PDE5 inhibitors” (J Med Chem, 2000)

Experiments:
[1] = molecular target: cGMP-specific 3',5'-cyclic phosphodiesterase (Homo sapiens, UniProt O76074); test: In vitro inhibitory concentration against human platelet Phosphodiesterase 5 was determined
[2] = In vitro selectivity ratio of Bovine Heart PDE1 to human platelet PDE5 was determined
In short: (§1)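 Scintillation proximity PDE assay at room temperature, read by scintillation counting. Substrates: [³H]cGMP for PDE5 (sonicated human platelet homogenate) and PDE1 (bovine heart, with 1 µM calmodulin and 4 mM calcium). PDE2 (rat kidney cytosol, Mono-Q purified) used [³H]cAMP plus 1 µM nonradioactive cGMP. PDE6 was stripped from bovine rod outer segments and trypsin-activated. Blank subtracted; activity as percent of vehicle; ratio = IC50 other/IC50 PDE5.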

[3] = In vitro selectivity ratio of PDE6 of Bovine retina to human platelet PDE5 was determined; in short: as §1
[4] = In vitro selectivity ratio of PDE2 of Rat kidney to human platelet PDE5 was determined; in short: as §1
[5] = tested on: cGMP-specific 3',5'-cyclic phosphodiesterase (Oryctolagus cuniculus); test: Rabbit Corpus Cavernosum functional assay at 30 nM to determine the efficacy of PDE5 inhibition activity.
[6] = Selectivity ratio for Bovine retinal PDE6 and human platelet PDE5; in short: as §1

Structure (SMILES)	IC50 [1]	IC50 ratio [2]	IC50 ratio [3]	IC50 ratio [4]	Control relaxation [5]	IC50 ratio [6]
CCCOc1ccc(S(=O)(=O)N2CCN(CC)CC2)cc1-c1nc(O)c2cc3c(cc2n1)ncn3Cc1ccccc1Cl		> 10000	40	> 10000	90%	
CCCOc1ccc(S(N)(=O)=O)cc1-c1nc(O)c2cc3c(cc2n1)ncn3Cc1ccc(F)cc1		> 10000	20	> 10000	100%	
CCCOc1ccc(C(=O)N2CCN(CC)CC2)cc1-c1nc2cc3ncn(Cc4ccc(F)cc4)c3cc2c(=O)[nH]1	35 nM					
CCCOc1ccc(S(=O)(=O)N2CCN(C)CC2)cc1-c1nc2cc3ncn(Cc4ccc(F)cc4)c3cc2c(=O)[nH]1	3.3 nM					
CCCOc1ccc(S(=O)(=O)N2CC[C@H](N(C)C)C2)cc1-c1nc(O)c2cc3c(cc2n1)ncn3Cc1ccccc1	27 nM					3
CCCOc1ccc(S(N)(=O)=O)cc1-c1nc2cc3ncn(Cc4ccc(F)cc4)c3cc2c(=O)[nH]1	3.2 nM					
CCCOc1ccc(C(N)=O)cc1-c1nc(O)c2cc3c(cc2n1)ncn3Cc1ccc(F)cc1		> 100000	60	> 100000	140%	
CCCOc1ccc(C(=O)N2CC[C@@H](N(C)C)C2)cc1-c1nc2cc3ncn(Cc4ccc(F)cc4)c3cc2c(=O)[nH]1	40 nM					
CCCOc1ccc(S(=O)(=O)N2CCN(CC)CC2)cc1-c1nc(O)c2cc3c(cc2n1)ncn3Cc1cccc(F)c1		> 10000	80	> 10000	100%	
CCCOc1ccc(S(=O)(=O)N2CCN(C)CC2)cc1-c1nc(O)c2cc3c(cc2n1)ncn3Cc1ccccc1		3400	20	> 10000	120%	

Other lines, results leading:

IC50 [1]	IC50 ratio [2]	IC50 ratio [3]	IC50 ratio [4]	Control relaxation [5]	IC50 ratio [6]	Structure (SMILES)
1.6 nM						CCCOc1ccc(S(=O)(=O)N2CCN(CC)CC2)cc1-c1nc2cc3ncn(Cc4ccccc4Cl)c3cc2c(=O)[nH]1
0.62 nM						CCCOc1ccc(S(=O)(=O)N2CCN(CC)CC2)cc1-c1nc2cc3ncn(Cc4ccccc4OC)c3cc2c(=O)[nH]1
1.4 nM						CCCOc1ccc(S(=O)(=O)N2CCN(CC)CC2)cc1-c1nc2cc3ncn(Cc4cccc(F)c4)c3cc2c(=O)[nH]1
0.2 nM	> 10000	70	> 10000	120%		CCCOc1ccc(S(=O)(=O)N2CC[C@@H](N(C)C)C2)cc1-c1nc2cc3ncn(Cc4ccc(F)cc4)c3cc2c(=O)[nH]1
0.52 nM	> 10000	50	> 10000			CCCOc1ccc(S(=O)(=O)N2CC[C@@H](N(C)C)C2)cc1-c1nc(O)c2cc3c(cc2n1)ncn3Cc1ccc(Cl)cc1
1.1 nM	> 10000	50	> 10000	90%		CCCOc1ccc(S(=O)(=O)N2CCN(CC)CC2)cc1-c1nc(O)c2cc3c(cc2n1)ncn3Cc1ccccc1
1.1 nM	> 10000	50	7000	130%		CCCOc1ccc(S(=O)(=O)N2CCN(CC)CC2)cc1-c1nc(O)c2cc3c(cc2n1)ncn3Cc1cccc(OC)c1
1.7 nM	> 10000	80	> 10000	100%		CCCOc1ccc(S(=O)(=O)N2CCN(CC)CC2)cc1-c1nc(O)c2cc3c(cc2n1)ncn3Cc1ccc(F)cc1
1.1 nM	> 10000	30	> 10000	110%		CCCOc1ccc(S(=O)(=O)N2CC[C@@H](N(C)C)C2)cc1-c1nc(O)c2cc3c(cc2n1)ncn3Cc1ccccc1
